Data published in ChEMBL document CHEMBL3272181, “Design of substrate-site-directed irreversible inhibitors of adenosine 5'-phosphate aminohydrolase. Effect of substrate substituents on affinity for the substrate site” (J Med Chem, 1976).

Columns and labels:
[1] = Retardation factor, Rf of the compound in 5:2:3 1-butanol-acetic acid-water by paper chromatographic analysis; format: physicochemical; details: buffer
[2] = Retardation factor, Rf of the compound in 1:1 2-propanol-0.25 M triethylammonium bicarbonate by paper chromatographic analysis; format: physicochemical
Oryctolagus cuniculus [3] = species on record: Oryctolagus cuniculus; test: Activity at rabbit muscle AMP aminohydrolase after 24 hrs by Lineweaver-Burk plot analysis relative to AMP; format: tissue-based; details: Muscle tissue
[4] = Linear competitive inhibition of rabbit muscle AMP aminohydrolase using AMP as substrate at 27 to 54 uM by Lineweaver-Burk plot analysis; format: tissue-based, Oryctolagus cuniculus, Muscle tissue
How it was run: (§1)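 Rabbit-muscle AMP aminohydrolase (Grade IV), diluted into 1 M KCl before use. Assayed at 22° in 0.01 M citrate buffer pH 6.5 with 25 mM KCl, following the fall in absorbance at 265 nm (Δε 8400, except 8-bromo-AMP). Initial velocities were linear and proportional to enzyme. At least four substrate and two inhibitor levels were used; parameters came from Lineweaver-Burk plots.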

Oryctolagus cuniculus [5] = species on record: Oryctolagus cuniculus; test: Activity at rabbit muscle AMP aminohydrolase by Lineweaver-Burk plot analysis; format: tissue-based; details: Muscle tissue; how it was run: as §1
[6] = Retardation factor, Rf of the compound in 4:1:5 1-butanol-acetic acid-water by paper chromatographic analysis; format: physicochemical; details: buffer
[7] = Retardation factor, Rf of the compound in 7:3 95% ethanol-1M ammonium acetate at pH 7.5 by paper chromatographic analysis; format: physicochemical
[8] = Retardation factor, Rf of the compound in 7:3 1-propanol-water by paper chromatographic analysis; format: physicochemical; details: buffer
[9] = Linear competitive inhibition of rabbit muscle AMP aminohydrolase using AMP as substrate at 11 to 22 uM by Lineweaver-Burk plot analysis; format: tissue-based, Oryctolagus cuniculus, Muscle tissue; how it was run: as §1
[10] = Linear competitive inhibition of rabbit muscle AMP aminohydrolase using AMP as substrate at 64 to 128 uM by Lineweaver-Burk plot analysis; format: tissue-based, Oryctolagus cuniculus, Muscle tissue; how it was run: as §1
[11] = Stability of the compound in Tris buffer at pH 8.5 at 22 degC; format: physicochemical
[12] = Linear competitive inhibition of rabbit muscle AMP aminohydrolase using AMP as substrate at 21 to 42 uM by Lineweaver-Burk plot analysis; format: tissue-based, Oryctolagus cuniculus, Muscle tissue; how it was run: as §1
[13] = Stability of the compound assessed as pancreatic protease type 1 (unknown origin)-mediated amide linkage cleavage at pH 7.6 after 24 hrs by paper electrophoretic analysis; format: ADME; details: buffer, pH 7.6, 24 h
How it was run: (§2)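 Compounds were incubated at 37° for 24 h in 0.05 M Tris pH 7.6 (2 ml) with one of: acylase 20 mg; pancreatic protease I 20 mg; fungal II 20 mg; papaya III 10 mg; bacterial IV 200 mg; VI 30 mg; VII 30 or 15 mg; X 5 mg; or hog-intestine peptidase 20 mg. Amide cleavage was checked by paper electrophoresis (pH 7.6, 4 kV, 30 min).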

[14] = Stability of the compound assessed as fungal protease type 2-mediated amide linkage cleavage at pH 7.6 after 24 hrs by paper electrophoretic analysis; format: ADME; details: fungi, buffer, pH 7.6, 24 h; how it was run: as §2
[15] = Stability of the compound assessed as papaya protease type 3-mediated amide linkage cleavage at pH 7.6 after 24 hrs by paper electrophoretic analysis; format: ADME; details: carica papaya, buffer, pH 7.6, 24 h; how it was run: as §2
[16] = Stability of the compound assessed as bacterial protease type 4-mediated amide linkage cleavage at pH 7.6 after 24 hrs by paper electrophoretic analysis; format: ADME; details: bacteria, buffer, pH 7.6, 24 h; how it was run: as §2
[17] = Stability of the compound assessed as bacterial protease type 6-mediated amide linkage cleavage at pH 7.6 after 24 hrs by paper electrophoretic analysis; format: ADME; details: bacteria, buffer, pH 7.6, 24 h; how it was run: as §2
[18] = Stability of the compound assessed as bacterial protease type 7-mediated amide linkage cleavage at pH 7.6 after 24 hrs by paper electrophoretic analysis; format: ADME; details: bacteria, buffer, pH 7.6, 24 h; how it was run: as §2
[19] = Stability of the compound assessed as bacterial protease type 8-mediated amide linkage cleavage at pH 7.6 after 24 hrs by paper electrophoretic analysis; format: ADME; details: bacteria, buffer, pH 7.6, 24 h
[20] = Stability of the compound assessed as bacterial protease type 10-mediated amide linkage cleavage at pH 7.6 after 24 hrs by paper electrophoretic analysis; format: ADME; details: bacteria, buffer, pH 7.6, 24 h; how it was run: as §2
[21] = Stability of the compound assessed as acylase (unknown origin)-mediated amide linkage cleavage at pH 7.6 after 24 hrs by paper electrophoretic analysis; format: ADME; details: buffer, pH 7.6, 24 h; how it was run: as §2
[22] = Stability of the compound assessed as hog intestinal peptidase-mediated amide linkage cleavage at pH 7.6 after 24 hrs by paper electrophoretic analysis; format: ADME, Sus scrofa; details: pig, isolated protein, pH 7.6, 24 h; how it was run: as §2
Oryctolagus cuniculus [23] = species on record: Oryctolagus cuniculus; test: Activity at rabbit muscle AMP aminohydrolase after 48 hrs by Lineweaver-Burk plot analysis relative to AMP; format: tissue-based; details: Muscle tissue
[24] = Linear noncompetitive inhibition of rabbit muscle AMP aminohydrolase using AMP as substrate at 19 to 38 uM by Lineweaver-Burk plot analysis; format: tissue-based, Oryctolagus cuniculus, Muscle tissue; how it was run: as §1
[25] = Linear competitive inhibition of rabbit muscle AMP aminohydrolase using AMP as substrate at 11 to 23 uM by Lineweaver-Burk plot analysis; format: tissue-based, Oryctolagus cuniculus, Muscle tissue; how it was run: as §1
[26] = Retardation factor, Rf of the compound in 7:1:2 2-propanol-concentrated ammonia-water by paper chromatographic analysis; format: physicochemical; details: buffer
[27] = Linear competitive inhibition of rabbit muscle AMP aminohydrolase using AMP as substrate at 49 to 148 uM by Lineweaver-Burk plot analysis; format: tissue-based, Oryctolagus cuniculus, Muscle tissue; how it was run: as §1
[28] = Linear competitive inhibition of rabbit muscle AMP aminohydrolase using AMP as substrate at 12 to 24 uM by Lineweaver-Burk plot analysis; format: tissue-based, Oryctolagus cuniculus, Muscle tissue; how it was run: as §1
[29] = Linear competitive inhibition of rabbit muscle AMP aminohydrolase using AMP as substrate at 14 to 28 uM by Lineweaver-Burk plot analysis; format: tissue-based, Oryctolagus cuniculus, Muscle tissue; how it was run: as §1
[30] = Non-linear competitive inhibition of rabbit muscle AMP aminohydrolase using AMP as substrate at 23 uM by Lineweaver-Burk plot analysis; format: tissue-based, Oryctolagus cuniculus, Muscle tissue; how it was run: as §1
[31] = Non-linear competitive inhibition of rabbit muscle AMP aminohydrolase using AMP as substrate at 46 uM by Lineweaver-Burk plot analysis; format: tissue-based, Oryctolagus cuniculus, Muscle tissue; how it was run: as §1
[32] = Linear competitive inhibition of rabbit muscle AMP aminohydrolase using AMP as substrate at 26 to 52 uM by Lineweaver-Burk plot analysis; format: tissue-based, Oryctolagus cuniculus, Muscle tissue; how it was run: as §1
[33] = Linear competitive inhibition of rabbit muscle AMP aminohydrolase using AMP as substrate at 49 to 99 uM by Lineweaver-Burk plot analysis; format: tissue-based, Oryctolagus cuniculus, Muscle tissue; how it was run: as §1

COC(=O)NCC(C[C@H]1O[C@@H](n2cnc3c(N)ncnc32)[C@H](O)[C@@H]1O)P(=O)(O)O (stereo partly drawn)
Rf [1]: 0.33 | Rf [2]: 0.75 | Activity (Oryctolagus cuniculus [3]): 0% | Ki [4]: 19 µM

NCC(C[C@H]1O[C@@H](n2cnc3c(N)ncnc32)[C@H](O)[C@@H]1O)P(=O)(O)O (stereo partly drawn)
Km (Oryctolagus cuniculus [5]): 140 µM | Rf [1]: 0.21 | Rf [2]: 0.49 | Activity (Oryctolagus cuniculus [3]): 0.65%

CC(=O)OC(C[C@H]1O[C@@H](n2cnc3c(N)ncnc32)[C@@H]2OC(C)(C)O[C@@H]21)P(=O)(O)O (stereo partly drawn)
Rf [1]: 0.65 | Rf [6]: 0.5 | Rf [7]: 0.39 | Rf [8]: 0.49

CCOC(=O)NCC(C[C@H]1O[C@@H](n2cnc3c(N)ncnc32)[C@H](O)[C@@H]1O)P(=O)(O)O (stereo partly drawn)
Rf [1]: 0.41 | Rf [2]: 0.78 | Activity (Oryctolagus cuniculus [3]): 0% | Ki [9]: 16 µM

CC(=O)OC(C[C@H]1O[C@@H](n2cnc3c(N)ncnc32)[C@H](O)[C@@H]1O)P(=O)(O)O (stereo partly drawn)
Km (Oryctolagus cuniculus [5]): 120 µM | Rf [1]: 0.31 | Rf [6]: 0.18 | Rf [7]: 0.17 | Rf [8]: 0.27 | Activity (Oryctolagus cuniculus [3]): 7.8% | Ki [10]: 330 µM | Stability [11]: 16 h

Nc1ncnc2c1ncn2[C@@H]1O[C@H](COP(=O)(O)O)[C@@H](O)[C@H]1O
Km (Oryctolagus cuniculus [5]): 600 µM | Vmax (Oryctolagus cuniculus [5]): 294 µmol/min | Activity (Oryctolagus cuniculus [3]): 100%

CCC(=O)NCC(C[C@H]1O[C@@H](n2cnc3c(N)ncnc32)[C@H](O)[C@@H]1O)P(=O)(O)O (stereo partly drawn)
Rf [1]: 0.39 | Rf [2]: 0.83 | Activity (Oryctolagus cuniculus [3]): 0% | Ki [12]: 17 µM | Stability [13]: Stable | Stability [14]: Stable | Stability [15]: Stable | Stability [16]: Stable | Stability [17]: Stable | Stability [18]: Stable | Stability [19]: Stable | Stability [20]: Stable | Stability [21]: Stable | Stability [22]: Stable

CCC(=O)NC[C@@H](OP(=O)(O)O)[C@H]1O[C@@H](n2cnc3c(N)ncnc32)[C@H](O)[C@@H]1O
Activity (Oryctolagus cuniculus [23]): 0% | Ki [24]: 205 µM

CC(=O)NC[C@H](OP(=O)(O)O)[C@H]1O[C@@H](n2cnc3c(N)ncnc32)[C@H](O)[C@@H]1O
Activity (Oryctolagus cuniculus [3]): > 0% | Ki [25]: 18 µM

CC1(C)O[C@@H]2[C@H](O1)[C@@H](COP(=O)(O)O)O[C@H]2n1cnc2c(N)ncnc21
Km (Oryctolagus cuniculus [5]): 130 µM | Rf [1]: 0.59 | Rf [26]: 0.34 | Rf [6]: 0.4 | Rf [7]: 0.3 | Activity (Oryctolagus cuniculus [3]): 0.5% | Ki [27]: 260 µM

CCCOC(=O)NCC(C[C@H]1O[C@@H](n2cnc3c(N)ncnc32)[C@H](O)[C@@H]1O)P(=O)(O)O (stereo partly drawn)
Rf [1]: 0.55 | Rf [2]: 0.81 | Activity (Oryctolagus cuniculus [3]): 0% | Ki [28]: 14 µM

CCC(=O)NC[C@H](OP(=O)(O)O)[C@H]1O[C@@H](n2cnc3c(N)ncnc32)[C@H](O)[C@@H]1O
Ki [29]: 42 µM

CC(=O)NC[C@@H](OP(=O)(O)O)[C@H]1O[C@@H](n2cnc3c(N)ncnc32)[C@H](O)[C@@H]1O
Activity (Oryctolagus cuniculus [23]): > 0% | Ki [30]: 47 µM | Ki [31]: 30 µM

CC(=O)NCC(C[C@H]1O[C@@H](n2cnc3c(N)ncnc32)[C@H](O)[C@@H]1O)P(=O)(O)O (stereo partly drawn)
Km (Oryctolagus cuniculus [5]): 80 µM | Rf [1]: 0.29 | Rf [2]: 0.73 | Activity (Oryctolagus cuniculus [3]): 0.61% | Ki [32]: 20 µM | Stability [13]: Stable | Stability [14]: Stable | Stability [15]: Stable | Stability [16]: Stable | Stability [17]: Stable | Stability [18]: Stable | Stability [19]: Stable | Stability [20]: Stable | Stability [21]: Stable | Stability [22]: Stable

CC(=O)O[C@@H]1[C@H](OC(C)=O)[C@@H](COP(=O)(O)O)O[C@H]1n1cnc2c(N)ncnc21
Km (Oryctolagus cuniculus [5]): 670 µM | Rf [1]: 0.56 | Rf [6]: 0.34 | Rf [8]: 0.41 | Activity (Oryctolagus cuniculus [3]): 0.07% | Ki [33]: 105 µM

N#CC(C[C@H]1O[C@@H](n2cnc3c(N)ncnc32)[C@H](O)[C@@H]1O)P(=O)(O)O (stereo partly drawn)
Rf [1]: 0.27 | Rf [2]: 0.71
